# Measurements pooled from the literature.
# Each line is one published result; the experiments were not run side by side.
# Cell line: NCI-H226
# Effect on: cell growth or viability
SMILES,assay,conditions,quantity,result
COc1ccc(C(=O)/C=C/c2cc3c(cc2Br)OCO3)cc1S(N)(=O)=O,SRB,10 µM,inhibition,87%
COc1ccc(-c2ccc(-c3ccc(C(=N)N)nc3)s2)cc1,SRB,,GI50,1.81 µM
O=C(/C=C/C=C/c1ccc2c(c1)OCO2)N1CCCCC1,SRB,,IC50,83.7 µM
COc1ccc(C(=O)/C=C/c2cccc(Cl)c2)cc1S(N)(=O)=O,SRB,48 h,GI50,2.8 µM
CCCc1n(Cc2ccc3ccccc3n2)cc[n+]1Cc1ccc2ccccc2n1,SRB,,TGI,34.8 µM
COc1ccc(C(=O)/C=C/c2ccc(Cl)c(Cl)c2)cc1S(N)(=O)=O,SRB,48 h,GI50,3 µM
COc1cccc(Oc2ccccc2NC(=O)CNC(=O)c2cccc3ccccc23)c1,SRB,48 h,GI50,2.51 µM
O=C1NC(=NCc2cccs2)S/C1=C\c1ccc2ncccc2c1,,,IC50,> 10 µM
COc1cc([C@@H]2c3cc4c(cc3[C@@H](O[C@@H]3O[C@@H]5CO[C@@H](C)O[C@H]5[C@H](O)[C@H]3O)[C@H]3COC(=O)[C@H]23)OCO4)cc(OC)c1O,MTT,72 h,IC50,0.39 µM
CCc1n(Cc2ccc3ccccc3n2)cc[n+]1Cc1ccc2ccccc2c1,SRB,,TGI,4.87 µM
O=c1[nH]cc(S(=O)(=O)Nc2cccc(-c3nnc(-c4cccc(Cl)c4)o3)c2)c(=O)[nH]1,MTT,24 h,IC50,7.7 µM
CCCCC/C=C/C(=O)CCc1ccc(O)c(OC)c1,SRB,,IC50,18 µM
Cc1cc(C)n(C(=S)[S][Au][PH](CCCCCC[PH]([Au][S]C(=S)n2nc(C)cc2C)(c2ccccc2)c2ccccc2)(c2ccccc2)c2ccccc2)n1,SRB,,GI50,2.52 µM
Cc1n(Cc2ccc3ccccc3n2)cc[n+]1Cc1ccc2ccccc2c1,SRB,,TGI,10.9 µM
COc1ccc(C(=O)/C=C/c2ccc3ccccc3c2)cc1S(N)(=O)=O,SRB,48 h,GI50,2.3 µM
CCc1n(Cc2ccc3ccccc3n2)cc[n+]1Cc1ccc2ccccc2n1,SRB,,TGI,30.8 µM
COc1ccc(C(=O)/C=C/c2cccc(Br)c2)cc1S(N)(=O)=O,SRB,48 h,GI50,2.8 µM
